Bioassay records: PubChem BioAssay, several laboratories
M1 ag = agonists of M1 muscarinic receptor; CHO-M1 cells, Fluo-4 calcium fluorescence, agonist mode; active compounds read high; B-score at 10 µM; 64,000 compounds, 3% hits; AID 626;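 active means fluorescence rise, raw or as B-score row- and column-corrected plate score, outside the 99.7% band of its plate's samples, either direction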
HEK293 NFkB inh = lowers PMA/ionomycin-induced NF-kB signal in HEK293 cells. AID 465. HEK-293 NF-kB luciferase reporter, luminescence. inhibition, % at 3 µM. 62,000 compounds, 0.21% hits;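 active means inhibition above the mean of all tested compounds plus 3 SD, cut at about 40% in these data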;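 further: 0% = stimulated DMSO wells and 100% = 10 µM reference inhibitor 5653914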
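Timing: 1 h pretreatment, 16 h stimulation, 37 °C; system: HEK-293 cells with stable firefly luciferase reporter driven by four HIV NF-kB elements; doses: 3 µM once, 0.30% DMSO; measured by: luciferase luminescence; control set: DMSO and 10 µM reference inhibitor; repeats: single test; reagent: PMA plus ionomycin mix as NF-kB-activating stimulus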
Jurkat tox 60K = reduces viability or proliferation of Jurkat cells; Jurkat E6.1 viability, ATP luminescence, 48 h; 56,000 compounds, 1.2% hits; inhibition, % at 4 µM;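 active means inhibition above the mean inhibition of all tested compounds plus 3 SD, cut at about 28% in these data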
hDAT+cocaine = human DAT dopamine uptake with cocaine, either direction; 110,000 compounds, 1.3% hits; LLC-PK1 hDAT cells, [14C]-dopamine uptake with cocaine IC80; actives deviate in either direction; B-score at 10 µM; Q01959;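 active means Z score or B-score, a plate-position-corrected score, falls beyond the plate's 99.7% confidence bounds, in either direction; inactive means both scores lie inside the 99.7% bounds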;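 further: scored against the spread of the other compound wells on the same plate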
D1 mod = allosteric modulators of human D1 dopamine receptor | P21728 | B-score at 10 µM | 58,000 compounds, 5.9% hits | HEK293 D1, CRE-luciferase, dopamine EC30 potentiation; actives deviate in either direction | AID 641;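 active means luminescence count or its row- and column-corrected plate score outside the 99.7% band of the plate's sample wells, on either side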
Target sequence (P21728 whole entry, looked up): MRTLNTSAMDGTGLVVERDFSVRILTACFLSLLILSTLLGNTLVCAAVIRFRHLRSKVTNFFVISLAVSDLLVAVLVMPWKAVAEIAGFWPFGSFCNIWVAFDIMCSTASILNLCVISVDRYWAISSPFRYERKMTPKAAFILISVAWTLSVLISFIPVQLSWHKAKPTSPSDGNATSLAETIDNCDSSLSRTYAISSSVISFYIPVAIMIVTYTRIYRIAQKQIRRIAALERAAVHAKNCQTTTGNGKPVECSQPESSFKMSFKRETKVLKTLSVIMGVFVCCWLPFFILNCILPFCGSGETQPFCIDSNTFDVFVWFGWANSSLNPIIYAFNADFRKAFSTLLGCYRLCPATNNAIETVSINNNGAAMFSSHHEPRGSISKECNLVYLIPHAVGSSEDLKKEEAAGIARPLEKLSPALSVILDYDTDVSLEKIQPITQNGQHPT
M1 antag = blocks the rat M1 muscarinic receptor response to acetylcholine; P08482; CHO-M1 cells, Fluo-4 calcium, ACh EC80 antagonist mode; active compounds read low; B-score at 10 µM; 64,000 compounds, 3.4% hits; AID 628;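 active means calcium fluorescence response, raw or row-and-column corrected B-score, differing from the plate sample mean either way at a set confidence level, mostly lower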
M1 antag confirm = confirmation of rat M1 muscarinic receptor antagonists | calcium response (max-min fluorescence) at 10 µM | shares compounds with M1 antag | 1,700 compounds, 43% hits | CHO-M1 cells, Fluo-4 calcium, ACh EC80 antagonism; active compounds read low;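 active means calcium response below the same-plate mean of wells given acetylcholine alone at its 80%-effect dose, minus 3 SD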;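 further: raw fluorescence intensity difference in arbitrary instrument units and not normalized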
mGluR4 antag = acts on human mGluR4 in M1 antagonist selectivity test | shares compounds with M1 antag | CHO-mGluR4 calcium flux, Fluo-4 fluorescence, glutamate EC80; active compounds read low | fluorescence response (max-min) at 10 µM | 1,700 compounds, 0.9% hits | AID 678;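 active means fluorescence response below the plate's average for near-maximal glutamate wells, less 3 SD of those wells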;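 further: raw unnormalized fluorescence span taken in the window right after glutamate addition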
D1 mod confirm = confirmation of human D1 dopamine receptor allosteric modulators. luminescence at 10 µM. HEK293 D1 CRE-luciferase, dopamine EC30 potentiation; active compounds read high. AID 642. shares compounds with D1 mod. 2,200 compounds, 88% hits;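 active means luminescence in either of two replicates above the same-plate mean plus 3 SD of the low-dose dopamine control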
D1 no dopamine = activates D1 CRE-luciferase signal without dopamine present; AID 646; HEK293 D1 CRE-luciferase, luminescence, no dopamine; active compounds read high; luminescence at 10 µM; 1,900 compounds, 0.8% hits; shares compounds with D1 mod; in the data active means luminescence above about 3900
Isoprot counter = isoproterenol response counter-screen activity for D1 modulators | shares compounds with D1 mod | HEK293 D1 CRE-luciferase, isoproterenol EC30 counter-screen | calls only at 10 µM | 2,200 compounds, 63% hits;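 active means luminescence in either replicate above plate mean of wells with a partly effective reference agonist dose plus 3 SD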;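 further: isoproterenol raises cAMP through native beta-adrenoceptor Gs so signal bypasses D1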
Starred values were filed as active, the others as inactive. A selection: hits, their analogues and other compounds. The true share with any hit is near 7.6%.

Screening CCc1nc2scc(-c3cccs3)c2c(=O)o1 returned hDAT+cocaine -0.45.
Screening Cc1cccc(NC(=O)Cn2cnc3ccc(S(=O)(=O)N4CCC(C)CC4)cc3c2=O)n1 returned HEK293 NFkB inh 1.8, Jurkat tox 60K 1.7, hDAT+cocaine 0.0643 and D1 mod 2.95.
Screening COC(=O)c1sc2ccccc2c1NC(=O)c1cccs1 returned M1 ag 0.993, HEK293 NFkB inh 10.6, Jurkat tox 60K 2.2, hDAT+cocaine -0.649, D1 mod 18.8*, M1 antag -1.4*, M1 antag confirm 642*, mGluR4 antag 173, D1 mod confirm 20828*, D1 no dopamine 1756 and Isoprot counter active.
Screening CC1=C(C)CC(C(=O)c2ccccc2)C(C(=O)O)C1 (stereo not drawn) returned HEK293 NFkB inh 20.7, Jurkat tox 60K -5.0 and hDAT+cocaine 1.75.
For CCCCn1nc2cc(C(=O)NCCc3ccc(C)cc3)ccc2c1OCC the results were hDAT+cocaine -0.0702.
For Fc1cccc(Cl)c1CSc1nnnn1-c1ccc2c(c1)OCO2 the results were M1 ag 0.79, HEK293 NFkB inh 1.2, Jurkat tox 60K 9.3, hDAT+cocaine 0.389, D1 mod 5.79*, M1 antag -0.227, D1 mod confirm 11540* and Isoprot counter active.
`CC1CCCCN1CCCNC(=O)C1CCN(c2nc3ccccc3o2)CC1` (stereo not drawn) gave M1 ag -0.385, HEK293 NFkB inh 7.9, Jurkat tox 60K 1.7, hDAT+cocaine -0.315, D1 mod -0.364, M1 antag -4.1*, M1 antag confirm 66.8* and mGluR4 antag 242.
For Cc1c(NS(=O)(=O)c2cccc(C(=O)NCc3ccncc3)c2)c(=O)n(-c2ccccc2)n1C the results were hDAT+cocaine 0.357.
Screening CC(Oc1ccc(Cl)cc1Cl)C(=O)NCc1ccncc1 (stereo not drawn) returned M1 ag 0.635, HEK293 NFkB inh 14.3, hDAT+cocaine -0.367, D1 mod 6.74*, M1 antag -2.43*, M1 antag confirm 605, mGluR4 antag 223, D1 mod confirm 14184*, D1 no dopamine 1620 and Isoprot counter active.
O=C(NCc1ccco1)c1cc2cc3ccc(Cl)cc3nc2o1 was read as M1 ag 0.0547, HEK293 NFkB inh 11.0, Jurkat tox 60K -5.5, hDAT+cocaine 0.263, D1 mod 0.486, M1 antag -2.52*, M1 antag confirm 696 and mGluR4 antag 238.
For O=C(c1ccc2c(c1)OCO2)N1CCC2(CC1)Oc1ccc(Cl)cc1C(=O)C21CC(c2cccnc2)=NO1 (stereo not drawn) the results were hDAT+cocaine -0.213.
For CON(C)c1nc(OCCNC(=O)COc2ccc(Cl)cc2C)nc(N(C)C)n1 the results were M1 ag -0.698, HEK293 NFkB inh 9.3, Jurkat tox 60K -5.3, hDAT+cocaine -0.013, D1 mod 0.576 and M1 antag 0.479.
Cc1cc(C)n2cc(CSc3nnc(-c4ccccc4)o3)nc2n1 was read as M1 ag -2.55, HEK293 NFkB inh 10.2, Jurkat tox 60K 0.1, hDAT+cocaine 0.523, D1 mod 1.09 and M1 antag 0.892.
`c1cncc(-c2nnc(-c3cccs3)o2)c1` gave M1 ag -0.4, HEK293 NFkB inh 11.0, hDAT+cocaine -0.19, D1 mod 0.112 and M1 antag 1.21.
`CCc1nc(NCc2ccco2)c2oc3ccccc3c2n1` gave M1 ag -0.00886, HEK293 NFkB inh 11.4, hDAT+cocaine 0.431, D1 mod 13.4*, M1 antag -3.94*, M1 antag confirm 581, mGluR4 antag 213, D1 mod confirm 3596 and Isoprot counter inactive.
`Cc1nn(Cc2ccccc2Cl)c2sc(C(=O)NCCCn3ccnc3)cc12` gave M1 ag -1.26, HEK293 NFkB inh 7.5, Jurkat tox 60K 3.2, hDAT+cocaine 1.13, D1 mod -0.054, M1 antag -7.87*, M1 antag confirm 287* and mGluR4 antag 186.
CCN1CCN(c2ncc(C(=O)Nc3c(F)cc(F)cc3Br)c3ccccc23)CC1 was read as M1 ag -1.63, HEK293 NFkB inh 8.5, Jurkat tox 60K 5.0, hDAT+cocaine 0.657, D1 mod -1.28, M1 antag -10.3*, M1 antag confirm 201* and mGluR4 antag 198.
For Cc1ccc(CNc2oc(-c3cccs3)nc2C#N)cc1 the results were M1 ag -0.0654, HEK293 NFkB inh -7.2, Jurkat tox 60K -3.8, hDAT+cocaine 0.269, D1 mod 18.3*, M1 antag 1.57, D1 mod confirm 22592*, D1 no dopamine 1632 and Isoprot counter active.
For CCOC(=O)Nc1ccc2c(c1)Sc1ccccc1N2C(=O)CCN1CCOCC1 the results were M1 ag 1.44, HEK293 NFkB inh 2.5, Jurkat tox 60K -8.9, hDAT+cocaine 0.881, D1 mod 4.83*, M1 antag -3.48*, M1 antag confirm 317*, mGluR4 antag 257, D1 mod confirm 8528* and Isoprot counter active.
`O=C(c1oc(=O)c2ccccc2c1-c1ccccc1)N1CCN(C2CCCCC2)CC1` gave M1 ag 1.08, HEK293 NFkB inh 2.4, Jurkat tox 60K 2.9, hDAT+cocaine 0.464, D1 mod 1.58, M1 antag -6.61*, M1 antag confirm 349* and mGluR4 antag 209.
`CCOC(=O)N1CCN(C(=O)C(C)(C)Oc2ccc(Cl)cc2)CC1` gave M1 ag -0.247, HEK293 NFkB inh 16.3, Jurkat tox 60K 7.4, hDAT+cocaine 0.806, D1 mod 1.91*, M1 antag -2.61*, M1 antag confirm 525, mGluR4 antag 213, D1 mod confirm 7408*, D1 no dopamine 1572 and Isoprot counter inactive.
CC(NC(=O)Cn1c(=O)oc2cc(S(=O)(=O)N3CCCC3)ccc21)c1ccccc1 (stereo not drawn) was read as hDAT+cocaine 0.253.
